Source: ChEMBL document CHEMBL1772969, “Synthesis, structure-activity relationship, and antimalarial activity of ureas and thioureas of 15-membered azalides” (J Med Chem, 2011)
pIC50: −log10 of the molar value.

Legend:
Plasmodium falciparum [1] = assay: Antimalarial activity against multidrug-resistant Plasmodium falciparum TM91C235 after 48 hrs by [3H]hypoxanthine incorporation assay; type: functional, organism-based
Summary of the method: (§1)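 [3H]hypoxanthine incorporation assay (Desjardins method, Milhous modification) with 48 h drug exposure. Compounds and controls were 2-fold diluted across 11 concentrations. IC50 was fitted by nonlinear logistic dose-response. Values are averaged where multiple results were generated, with relative errors usually <30%.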

Plasmodium falciparum [2] = assay: Antimalarial activity against chloroquine/pyrimethamine-resistant Plasmodium falciparum W2 after 48 hrs by [3H]hypoxanthine incorporation assay; type: functional, organism-based; summary of the method: as §1
[3] = Half life in human liver microsomes at 1 uM by LCMS analysis; type: ADME, Microsome
Summary of the method: (§2)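 Compound at 1 μM final with 0.5 mg/mL pooled human or mouse liver microsomes, 1.3 mM NADP, 3.3 mM MgCl₂, 0.1 M PBS pH 7.4. Reaction started with 1 U/mL G6PD, shaken at 37 °C. Aliquots quenched with cold acetonitrile at 0, 10, 20, 30 and 60 min and quantified by LCMS. t₁/₂ taken from log plot of total ion chromatogram area remaining.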

[4] = Half life in mouse liver microsomes at 1 uM by LCMS analysis; type: ADME, Microsome; summary of the method: as §2
Plasmodium falciparum [5] = assay: Antimalarial activity against chloroquine-sensitive Plasmodium falciparum D6 after 48 hrs by [3H]hypoxanthine incorporation assay; type: functional, organism-based; summary of the method: as §1
HepG2 = assay: Cytotoxicity against human HepG2 cells after 1 to 4 hrs by MTS assay; type: cell-based
Summary of the method: (§3)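 HepG2 and THP-1 cells grown in RPMI 1640 with 10% FBS at 37 °C, 5% CO₂, and passaged twice weekly. Compounds applied as continuous exposure. Viability read by MTS reagent, 1–4 h incubation, absorbance at 490 nm; IC₅₀ derived.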

THP-1 = assay: Cytotoxicity against human THP1 cells after 1 to 4 hrs by MTS assay; type: cell-based; summary of the method: as §3

Work on CC[C@H]1OC(=O)[C@H](C)[C@@H](O[C@H]2C[C@@](C)(OC)[C@@H](O)[C@H](C)O2)[C@H](C)[C@@H](O[C@@H]2O[C@H](C)C[C@H](N(C)C)[C@H]2O)[C@](C)(O)C[C@@H](C)CN(CCNC(=O)NC(C)C)[C@H](C)[C@@H](O)[C@]1(C)O yielded a pIC50 (Plasmodium falciparum [1]) of 6.14, a pIC50 (Plasmodium falciparum [2]) of 5.69 and a half-life at 1 µM [3] of over 120 min. For the same compound, the half-life at 1 µM [4] was over 120 min and the pIC50 (Plasmodium falciparum [5]) was 5.85.

CCOC(=O)CCN(CCN1C[C@H](C)C[C@@](C)(O)[C@H](O[C@@H]2O[C@H](C)C[C@H](N(C)C)[C@H]2O)[C@@H](C)[C@H](O[C@H]2C[C@@](C)(OC)[C@@H](O)[C@H](C)O2)[C@@H](C)C(=O)O[C@H](CC)[C@@](C)(O)[C@H](O)[C@H]1C)C(=O)Nc1ccc2ccccc2c1 showed a pIC50 (Plasmodium falciparum [1]) of 5.67, a pIC50 (HepG2) of 4.64 and a pIC50 (Plasmodium falciparum [2]) of 6.68. The pIC50 (THP-1) was 4.70, the half-life at 1 µM [3] was over 120 min and the half-life at 1 µM [4] was over 120 min. It also gave a pIC50 (Plasmodium falciparum [5]) of 6.11.

Work on CC[C@H]1OC(=O)[C@H](C)[C@@H](O[C@H]2C[C@@](C)(OC)[C@@H](O)[C@H](C)O2)[C@H](C)[C@@H](O[C@@H]2O[C@H](C)C[C@H](N(C)C)[C@H]2O)[C@](C)(O)C[C@@H](C)CN(CCCNC(=O)NC(C)C)[C@H](C)[C@@H](O)[C@]1(C)O yielded a pIC50 (Plasmodium falciparum [1]) of under 5.24, a pIC50 (Plasmodium falciparum [2]) of under 5.24 and a half-life at 1 µM [3] of over 120 min. It also gave a half-life at 1 µM [4] of over 120 min and a pIC50 (Plasmodium falciparum [5]) of under 5.85.

For CC[C@H]1OC(=O)[C@H](C)[C@@H](O[C@H]2C[C@@](C)(OC)[C@@H](O)[C@H](C)O2)[C@H](C)[C@@H](O[C@@H]2O[C@H](C)C[C@H](N(C)C)[C@H]2O)[C@](C)(O)C[C@@H](C)CN(CCCN(CCC#N)C(=O)Nc2ccc3ccccc3c2)[C@H](C)[C@@H](O)[C@]1(C)O, the pIC50 (Plasmodium falciparum [1]) was 6.94, the pIC50 (Plasmodium falciparum [2]) was 6.75 and the half-life at 1 µM [3] was over 120 min. The half-life at 1 µM [4] was over 120 min and the pIC50 (Plasmodium falciparum [5]) was 6.93.

Compound CC[C@H]1OC(=O)[C@H](C)[C@@H](O[C@H]2C[C@@](C)(OC)[C@@H](O)[C@H](C)O2)[C@H](C)[C@@H](O[C@@H]2O[C@H](C)C[C@H](N(C)C)[C@H]2O)[C@](C)(O)C[C@@H](C)CN(CCNC(=O)NCCc2ccccc2)[C@H](C)[C@@H](O)[C@]1(C)O has a pIC50 (Plasmodium falciparum [1]) of 6.61, a pIC50 (HepG2) of under 4.30 and a pIC50 (Plasmodium falciparum [2]) of 6.98. For the same compound, the pIC50 (THP-1) was 4.35, the half-life at 1 µM [3] was over 120 min and the half-life at 1 µM [4] was over 120 min. It also gave a pIC50 (Plasmodium falciparum [5]) of 6.26.

For CC[C@H]1OC(=O)[C@H](C)[C@@H](O)[C@H](C)[C@@H](O[C@@H]2O[C@H](C)C[C@H](N(C)C)[C@H]2O)[C@](C)(O)C[C@@H](C)CN(CCCNC(=S)NCc2ccccc2)[C@H](C)[C@@H](O)[C@]1(C)O, the pIC50 (Plasmodium falciparum [1]) was 5.81, the pIC50 (HepG2) was under 4.30 and the pIC50 (Plasmodium falciparum [2]) was 5.44. The pIC50 (THP-1) was under 4.30, the half-life at 1 µM [3] was over 120 min and the half-life at 1 µM [4] was over 120 min. For the same compound, the pIC50 (Plasmodium falciparum [5]) was 5.69.

CC[C@H]1OC(=O)[C@H](C)[C@@H](O[C@H]2C[C@@](C)(OC)[C@@H](O)[C@H](C)O2)[C@H](C)[C@@H](O[C@@H]2O[C@H](C)C[C@H](N(C)C)[C@H]2O)[C@](C)(O)C[C@@H](C)CN(CCCN(CCC#N)C(=O)Nc2cccc3ccccc23)[C@H](C)[C@@H](O)[C@]1(C)O gave a pIC50 (Plasmodium falciparum [1]) of 6.59, a pIC50 (Plasmodium falciparum [2]) of 5.86 and a half-life at 1 µM [3] of over 120 min. The half-life at 1 µM [4] was over 120 min and the pIC50 (Plasmodium falciparum [5]) was 6.28.

With CC[C@H]1OC(=O)[C@H](C)[C@@H](O)[C@H](C)[C@@H](O[C@@H]2O[C@H](C)C[C@H](N(C)C)[C@H]2O)[C@](C)(O)C[C@@H](C)CN(CCNC(=O)Nc2ccc3ccccc3c2)[C@H](C)[C@@H](O)[C@]1(C)O the pIC50 (Plasmodium falciparum [1]) was 6.97, the pIC50 (HepG2) was 4.80 and the pIC50 (Plasmodium falciparum [2]) was 7.00. The pIC50 (THP-1) was 5.10, the half-life at 1 µM [3] was over 120 min and the half-life at 1 µM [4] was over 120 min. For the same compound, the pIC50 (Plasmodium falciparum [5]) was 6.50.

Compound CC[C@H]1OC(=O)[C@H](C)[C@@H](O[C@H]2C[C@@](C)(OC)[C@@H](O)[C@H](C)O2)[C@H](C)[C@@H](O[C@@H]2O[C@H](C)C[C@H](N(C)C)[C@H]2O)[C@](C)(O)C[C@@H](C)CN(CCNC(=S)NCCc2ccccc2)[C@H](C)[C@@H](O)[C@]1(C)O has a pIC50 (Plasmodium falciparum [1]) of 6.89, a pIC50 (HepG2) of 5.05 and a pIC50 (Plasmodium falciparum [2]) of 6.99. For the same compound, the pIC50 (THP-1) was 5.40, the half-life at 1 µM [3] was over 120 min and the half-life at 1 µM [4] was over 120 min. It also gave a pIC50 (Plasmodium falciparum [5]) of 6.69.

CC[C@H]1OC(=O)[C@H](C)[C@@H](O[C@H]2C[C@@](C)(OC)[C@@H](O)[C@H](C)O2)[C@H](C)[C@@H](O[C@@H]2O[C@H](C)C[C@H](N(C)C)[C@H]2O)[C@](C)(O)C[C@@H](C)CN(CCN(CCC#N)C(=S)NCCc2ccccc2)[C@H](C)[C@@H](O)[C@]1(C)O showed a pIC50 (Plasmodium falciparum [1]) of 6.43, a pIC50 (HepG2) of 5.15 and a pIC50 (Plasmodium falciparum [2]) of 7.19. For the same compound, the pIC50 (THP-1) was 5.22, the half-life at 1 µM [3] was over 120 min and the half-life at 1 µM [4] was over 120 min. The pIC50 (Plasmodium falciparum [5]) was 6.53.

With CCNC(=O)NCCN1C[C@H](C)C[C@@](C)(O)[C@H](O[C@@H]2O[C@H](C)C[C@H](N(C)C)[C@H]2O)[C@@H](C)[C@H](O[C@H]2C[C@@](C)(OC)[C@@H](O)[C@H](C)O2)[C@@H](C)C(=O)O[C@H](CC)[C@@](C)(O)[C@H](O)[C@H]1C the pIC50 (Plasmodium falciparum [1]) was 6.01, the pIC50 (Plasmodium falciparum [2]) was 5.31 and the half-life at 1 µM [3] was over 120 min. The half-life at 1 µM [4] was over 120 min and the pIC50 (Plasmodium falciparum [5]) was 5.44.

Work on CC[C@H]1OC(=O)[C@H](C)[C@@H](O[C@H]2C[C@@](C)(OC)[C@@H](O)[C@H](C)O2)[C@H](C)[C@@H](O[C@@H]2O[C@H](C)C[C@H](N(C)C)[C@H]2O)[C@](C)(O)C[C@@H](C)CN(CCNC(=S)Nc2cccc3ccccc23)[C@H](C)[C@@H](O)[C@]1(C)O yielded a pIC50 (Plasmodium falciparum [1]) of 6.89, a pIC50 (HepG2) of 4.70 and a pIC50 (Plasmodium falciparum [2]) of 7.00. It also gave a pIC50 (THP-1) of 5.05, a half-life at 1 µM [3] of over 120 min and a half-life at 1 µM [4] of over 120 min. It also gave a pIC50 (Plasmodium falciparum [5]) of 6.65.

In the case of CC[C@H]1OC(=O)[C@H](C)[C@@H](O[C@H]2C[C@@](C)(OC)[C@@H](O)[C@H](C)O2)[C@H](C)[C@@H](O[C@@H]2O[C@H](C)C[C@H](N(C)C)[C@H]2O)[C@](C)(O)C[C@@H](C)CN(CCNC(=S)NCCCc2ccccc2)[C@H](C)[C@@H](O)[C@]1(C)O, the pIC50 (Plasmodium falciparum [1]) was 7.09, the pIC50 (HepG2) was 5.10 and the pIC50 (Plasmodium falciparum [2]) was 7.28. It also gave a pIC50 (THP-1) of 5.30, a half-life at 1 µM [3] of over 120 min and a half-life at 1 µM [4] of over 120 min. The pIC50 (Plasmodium falciparum [5]) was 6.74.

Work on CC[C@H]1OC(=O)[C@H](C)[C@@H](O[C@H]2C[C@@](C)(OC)[C@@H](O)[C@H](C)O2)[C@H](C)[C@@H](O[C@@H]2O[C@H](C)C[C@H](N(C)C)[C@H]2O)[C@](C)(O)C[C@@H](C)CN(CCNC(=O)Nc2ccc3ccccc3c2)[C@H](C)[C@@H](O)[C@]1(C)O yielded a pIC50 (Plasmodium falciparum [1]) of 7.62, a pIC50 (HepG2) of 5.05 and a pIC50 (Plasmodium falciparum [2]) of 7.52. The pIC50 (THP-1) was 5.30, the half-life at 1 µM [3] was over 120 min and the half-life at 1 µM [4] was over 120 min. For the same compound, the pIC50 (Plasmodium falciparum [5]) was 7.15.

CC[C@H]1OC(=O)[C@H](C)[C@@H](O[C@H]2C[C@@](C)(OC)[C@@H](O)[C@H](C)O2)[C@H](C)[C@@H](O[C@@H]2O[C@H](C)C[C@H](N(C)C)[C@H]2O)[C@](C)(O)C[C@@H](C)CN(CCCN(CCC#N)C(=O)NC(C)C)[C@H](C)[C@@H](O)[C@]1(C)O gave a pIC50 (Plasmodium falciparum [1]) of 5.89, a pIC50 (Plasmodium falciparum [2]) of under 4.87 and a half-life at 1 µM [3] of over 120 min. For the same compound, the half-life at 1 µM [4] was over 120 min and the pIC50 (Plasmodium falciparum [5]) was under 4.87.

For CC[C@H]1OC(=O)[C@H](C)[C@@H](O[C@H]2C[C@@](C)(OC)[C@@H](O)[C@H](C)O2)[C@H](C)[C@@H](O[C@@H]2O[C@H](C)C[C@H](N(C)C)[C@H]2O)[C@](C)(O)C[C@@H](C)CN(CCNC(=O)Nc2ccccc2)[C@H](C)[C@@H](O)[C@]1(C)O, the pIC50 (Plasmodium falciparum [1]) was 6.99, the pIC50 (HepG2) was 4.32 and the pIC50 (Plasmodium falciparum [2]) was 7.17. For the same compound, the pIC50 (THP-1) was 4.57, the half-life at 1 µM [3] was over 120 min and the half-life at 1 µM [4] was over 120 min. For the same compound, the pIC50 (Plasmodium falciparum [5]) was 6.65.
